Compound activity from PubChem.
This excerpt belongs to a sample that is enriched for hits.
HCT116 PTEN-null – growth suppression of PTEN-null HCT116, primary screen, cell-based, CellTiter-Glo; HCT116 PTEN-null viability, 60 h; hits give low values; viability, % at 10 µM; actives 1.2% (n = 140,000); AID 827, 2007;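 active means viability at or below a set limit, 4 SD under the median of all tested compounds, cut at about 3.7% in these data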;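 further: PTEN knockout HCT116 line with beta catenin targeted HCT116 as companion control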
HUVEC prolif 384 – inhibitors of HUVEC proliferation, primary screen, cell-based, 384-well. CellTiter-Glo luminescence, 72 h; hits give low values. viability, % at 10 µM (by protocol). actives 1.1% (n = 86,000). AID 648, 2007;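 active means viability at or below 30%; inactive means viability above 30%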;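 further: 100% = median luminescence of DMSO-only cell control wells on each plate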
H69AR growth 86K – proliferation blockers of H69AR lung cancer cells, primary screen, cell-based, human, 86K library; actives 6% (n = 85,000); AID 598, 2007; H69AR lung tumor viability, ATP luminescence, 72 h; hits give low values; viability, % at 10 µM;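 active means viability at or below 40%; inactive means viability above 40%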;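 further: multidrug resistant small cell line overexpressing MRP-1 efflux transporter; 100% = mean luminescence of untreated control wells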
Lung fibro prol – antiproliferative effect on LL 47 fibroblasts – human, LL 47 cells, CellTiter-Glo luminescence, primary screen; LL 47 human lung fibroblast viability, ATP luminescence; hits give low values; viability, % at 10 µM; actives 1.1% (n = 85,000); AID 719, 2007;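 active means viability at or below 50% in the single dose screen; inactive means viability above 50%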;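 further: compound exposure lasted 72 h before the ATP readout; 100% = median luminescence of untreated cell-only wells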
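Assay system: human lung fibroblast line LL 47, low passage. Input: 1,150 fibroblasts seeded per well. Times: overnight cell rest, 72 h compound treatment at 37 °C. Evaluation: % viability of median cell-only signal. Technique: luminescent ATP detection, CellTiter-Glo. Control set: cell-only wells, no compound.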
HCT116 bCat-KO – primary screen for growth suppressors in beta-catenin knockout HCT116 cells (colon tumor, human) | HCT116 beta-catenin knockout viability, CellTiter-Glo, 60 h; hits give low values | viability, % at 10 µM | actives 1.5% (n = 140,000) | AID 818, 2007;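 active means viability at or under a set limit, the compound median less 4 SD, cut at about 6% in these data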;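 further: 0% = Hyamine 1622 control at 20 µM and 100% = untreated cell control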
Numbers without * were called inactive; . = no result shown.

SMILES	HCT116 PTEN-null	HUVEC prolif 384	H69AR growth 86K	Lung fibro prol	HCT116 bCat-KO
CCN(CC)c1ccc(NC(=O)c2cc(Cl)ccc2OC)cc1	66.6	30.5	48.1	73.9	63.8
O=C1CC(c2ccccc2)CC2=C1CN(C1CCCCC1)CN2 (stereo not given)	32.1	71.5	22.6*	70.3	29.4
CCCCCCCCC[n+]1cccc2c3ccccc3ccc21	1.2*	.	.	.	1.2*
O=C(NCc1cccnc1)/C(=C/c1ccc(-c2cccc(Cl)c2)o1)S(=O)(=O)c1ccccc1	1.6*	.	.	.	1.8*
COc1cc(/C=C(\C#N)c2ccccn2)ccc1OCc1ccc(Cl)cc1	88.1	.	.	.	87.6
CCc1c(C)c(C#N)c2nc3ccccc3n2c1NCc1ccco1	76.8	85.0	35.6*	91.8	82.8
Cc1ccc(COc2ccc(/C=N/O)cc2)cc1	98.1	.	.	.	105.8
COC(=O)c1ccc(NC2(C#N)C(=O)Nc3ccccc32)cc1 (stereo not given)	88.2	86.1	23.1*	95.2	86.6
COc1ccc(C(C)C)cc1S(=O)(=O)n1cnc(C)c1	44.9	64.3	27.4*	90.6	52.3
N#Cc1ccc(-c2csc(NNC(=O)c3ccc(Br)cc3)n2)cc1	4.5	.	.	.	2.8*
COC(=O)CSC1=C(C#N)C(c2ccsc2)CC(=O)N1 (stereo not given)	48.0	68.9	37.9*	93.2	54.2
Cc1[nH]c2ccccc2c1C1(O)C(=O)N(Cc2ccc3c(c2)OCO3)c2ccccc21 (stereo not given)	9.5	80.5	13.5*	80.3	12.8
CC(=O)c1c(C)[nH]c(C(=O)CSc2nnc(-c3ccco3)n2Cc2ccccc2)c1C	55.0	78.6	39.1*	90.8	54.3
CCOC(=O)c1c(CSC(=N)N)n(-c2ccc(Br)cc2)c2cc(Br)c(OC(C)=O)cc12	1.6*	.	.	.	1.3*
CCc1ccc(N2CC(C(=O)Nc3nnc(CC)s3)CC2=O)cc1 (stereo not given)	93.7	91.9	92.0	97.4	89.6
CCCSc1ccc2nc(NC(=O)OC)[nH]c2c1	11.6	44.7	19.8*	53.1	8.8
O=C(NNC(=S)Nc1ccccc1)c1ccco1	98.0	.	.	.	94.5
CC1Cc2nc(SCC(=O)NCc3ccco3)n(Cc3ccccc3)c(=O)c2S1 (stereo not given)	96.2	98.5	91.4	100.7	97.0
O=c1[nH]c(N/N=C/c2ccccc2Br)nnc1-c1ccccc1	96.3	.	.	.	84.0
N#Cc1nc(COc2ccccc2Cl)oc1NCc1cccnc1	81.2	85.0	47.9	93.1	93.2
CCOC(=O)c1ccccc1NC(=O)CSc1nc2c(c(=O)n(C)c(=O)n2C)n1C	96.9	106.6	31.8*	.	100.5
O=C(NC(=S)Nc1ccc2c(c1)OCO2)c1ccc(Cl)cc1	64.0	.	.	.	0.2*
Cc1[nH]c2c(ccc3ccccc32)c1C1C(CCN)C1(C)C (stereo not given)	1.8*	2.4*	4.4*	2.7*	1.9*
CCOC(=O)c1c(C)oc2c(CC(=O)c3ccccc3)c(Cl)c(O)c(O)c12	62.6	.	.	.	55.9
O=C(Nc1nc(-c2ccccn2)cs1)C1COc2ccccc2O1 (stereo not given)	11.7	31.7	44.8	43.7*	7.5
SMILES	HCT116 PTEN-null	HUVEC prolif 384	H69AR growth 86K	Lung fibro prol	HCT116 bCat-KO
COc1ccc(Cn2c(C)c(C)c(C#N)c2NC(=O)Nc2ccc(Cl)cc2)cc1	99.5	63.1	35.0*	74.1	97.1
Cc1ccccc1N=Nc1ccc(O)c2ncccc12	10.9	.	.	.	15.8
Cc1cc(NC(=O)C2CCCC2)nc2c1c(=O)oc1ccccc12	77.2	71.6	37.0*	108.5	82.1
O=C(Cc1c(F)cccc1Cl)NCC1CCCO1 (stereo not given)	95.8	94.7	95.5	99.2	106.6
COc1ccccc1-c1cc(C(=O)Nc2cc(C)n(Cc3ccc(Cl)cc3)n2)no1	87.6	35.9	5.4*	98.4	89.6
COc1ccc(C2C(C#N)=C(N)N(c3cccnc3)C3=C2C(=O)CC(C)(C)C3)cc1OC (stereo not given)	87.5	.	.	.	83.9
O=S1(=O)c2ccccc2N=NN1Cc1cc(Cl)cc(Cl)c1	80.0	78.2	1.2*	47.0*	71.3
CCOC(=O)C1=C(N)OC2=C(C(=O)CCC2)C1c1ccc(C)s1 (stereo not given)	94.5	104.4	102.2	92.3	90.3
N#CCSc1nc2cc(C(=O)N3CCCC3)ccc2c(=O)n1Cc1ccccc1	78.0	.	.	.	93.3
COCc1nnc(NC(=O)c2ccc(S(=O)(=O)N3CCCCCC3)cc2)o1	27.9	82.9	42.5	88.8	31.8
COc1cccc(C2C=C(c3ccc(OC)cc3OC)Nc3nnnn32)c1 (stereo not given)	9.3	64.1	15.1*	62.3	10.4
CCOC(=O)c1[nH]c(C)c(C(=O)Nc2ccccc2F)c1C	20.4	56.1	22.5*	64.4	22.9
CCOc1cc2[nH]c(=O)n(CCCCCC(=O)NCc3ccc4c(c3)OCO4)c(=O)c2cc1OCC	.	30.6	17.5*	34.0*	.
CCOc1cc(/C=N\NC(=O)Cn2nc([N+](=O)[O-])cc2C)ccc1OCc1cccc2ccccc12	50.1	44.1	16.4*	101.6	58.6
COc1ccc(/C=C/c2ccncc2)c2ccccc12	73.3	68.8	13.8*	94.4	74.0
CCCNc1cc(C)c(C#N)c2nc3ccccc3n12	87.2	91.2	37.4*	107.5	88.1
Cc1ccc(NS(=O)(=O)c2ccc(NC(=O)[C@@H]3CCCC[C@@H]3C(=O)O)cc2)c(C)c1	101.1	.	.	.	103.1
CCOC(=O)c1ccc2c(c1)nc(COc1ccc3ccccc3c1)n2CC	76.7	78.0	24.1*	99.1	78.3
c1ccc(CCn2c(C3CC3)nc3ccccc32)cc1	78.0	114.2	71.3	98.1	85.0
COC(=O)c1c(NC(=O)c2nc3ccccc3s2)sc2c1CCN(C(C)=O)C2	71.7	4.2*	43.9	3.4*	89.7
CC1=C(C(=O)OCc2ccccc2)C(c2ccc(Cl)cc2Cl)NC(=O)N1CCCC(=O)O (stereo not given)	93.0	.	.	.	84.0
CCOc1cc2[nH]c(=O)n(CCCCCC(=O)NCc3ccco3)c(=O)c2cc1OCC	89.1	58.9	95.2	97.5	105.3
CC1(C)Cc2c(c(N3CCOCC3)nc3sc4c(NCc5ccco5)nnnc4c23)CS1	47.8	87.2	37.0*	84.4	48.0
CSc1n[nH]c(NCc2cccs2)n1	78.4	106.8	100.3	105.6	1.2*
CCOC(=O)c1[nH]c(C)c(C(=O)Nc2ccc(F)cc2)c1C	101.7	99.7	84.5	98.7	99.4
CC(C)(C)C1=CC(=O)C(N2CCOCC2)=CC1=O	2.0*	.	.	.	2.0*
COC(=O)c1[nH]c2cc(C)ccc2c1NC(=O)CN1CCN(C(=O)c2ccco2)CC1	90.4	83.9	62.5	86.8	85.7
